Measured values as given in PubChem BioAssay AID588485 (Southern Research Specialized Biocontainment Screening …, 2011).
Several values for one entry are separate records, joined by “and”; a condition that tells them apart may be missing. Identical values can stand only once. Activity calls are given as the source filed them.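 The calls were made as follows: active = CPE inhibition of 50% or more; inactive = the rest.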

What was measured:
[1] = test system: HEp-2 RSV Long CPE inhibition, luminescence viability; experiment: RSV cytopathic effect inhibition in HEp-2 cells, dose response, cell-based, synthesized compounds, set 14 (AID 588485)
In short: (§1)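 test system = HEp-2 human cells infected with RSV strain Long | times = 6 days compound and virus exposure at 37 °C | technique = luminescence-based measurement of virus-induced cytopathic effect | read-out basis = percent CPE inhibition versus controls, IC50 by 4-parameter fit fixed 0/100 | control set = uninfected cell-only wells and infected virus control wells | replication = triplicate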

[2] = as above; conditions: HEp-2 RSV Long CPE inhibition, luminescence viability; at 50 µM (top of the series)
In short: as §1

Row | Structure (SMILES) | IC50 [1] | CPE inhibition [2]
1 | CC(C)c1ccc(Cn2c(=O)n(Cc3ccc(C(=O)NCc4ccco4)cc3)c(=O)c3ccccc32)cc1 | 1.35 µM | –
2 | COCCCNC(=O)c1ccc(Cn2c(=O)c3ccccc3n(Cc3ccc([N+](=O)[O-])cc3)c2=O)cc1 | 0.46 µM | –
3 | CN(C)c1ccc(Cn2c(=O)n(Cc3ccc(C(=O)NCC4COC4)cc3)c(=O)c3ccccc32)cc1 | 1.25 µM | –
4 | O=C(O)c1ccc(Cn2c(=O)n(Cc3ccc(C(=O)NCC4COC4)cc3)c(=O)c3ccccc32)cc1 | – | 0.24% (inactive) and 0.09% (inactive)
